Source: ChEMBL document CHEMBL3414433, “Discovery and profiling of a selective and efficacious Syk inhibitor” (J Med Chem, 2015)
The source made the active and inactive calls. The calls are words filed in the database; no cut-off is given here.

Key:
[1] = biological target: Tyrosine-protein kinase SYK (Homo sapiens, UniProt P43405); test: Inhibition of Syk in anti-CD32 stimulated CD14+ human monocytes assessed as phospho-SLP76 level preincubated for 30 mins followed by anti-CD32 stimulation measured after 5 mins by flow cytometric analysis
[2] = Mean residence time in Beagle dog at 0.1 mg/kg, iv and 0.3 mg/kg, po; type: ADME, organism-based, Canis lupus familiaris; details: in vivo
Summary of the method: (§1)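 Beagle dogs dosed one-in-one. The i.v. dose was 0.1 mg/kg in NMP/PEG200 (3:7), and the p.o. dose was 0.3 mg/kg in MC/water (0.5:99.5). Blood levels were followed after each route.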

[3] = Oral bioavailability in Beagle dog at 0.3 mg/kg; type: ADME, organism-based, Canis lupus familiaris; details: in vivo; summary of the method: as §1
Canis familiaris [4] = test: Dose normalized Cmax in Beagle dog at 0.1 mg/kg, iv and 0.3 mg/kg, po; type: ADME, organism-based, Canis lupus familiaris; details: in vivo
Summary of the method: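 One-in-one dosing in Beagle dogs: i.v. 0.1 mg/kg in NMP/PEG200 (3:7); p.o. 0.3 mg/kg in MC/water (0.5:99.5). Exposure values dose normalized.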

[5] = biological target: T1, Tyrosine-protein kinase Mer (Homo sapiens, UniProt Q12866); test: Competitive binding affinity to human MERTK
T1 sequence (Q12866 whole entry): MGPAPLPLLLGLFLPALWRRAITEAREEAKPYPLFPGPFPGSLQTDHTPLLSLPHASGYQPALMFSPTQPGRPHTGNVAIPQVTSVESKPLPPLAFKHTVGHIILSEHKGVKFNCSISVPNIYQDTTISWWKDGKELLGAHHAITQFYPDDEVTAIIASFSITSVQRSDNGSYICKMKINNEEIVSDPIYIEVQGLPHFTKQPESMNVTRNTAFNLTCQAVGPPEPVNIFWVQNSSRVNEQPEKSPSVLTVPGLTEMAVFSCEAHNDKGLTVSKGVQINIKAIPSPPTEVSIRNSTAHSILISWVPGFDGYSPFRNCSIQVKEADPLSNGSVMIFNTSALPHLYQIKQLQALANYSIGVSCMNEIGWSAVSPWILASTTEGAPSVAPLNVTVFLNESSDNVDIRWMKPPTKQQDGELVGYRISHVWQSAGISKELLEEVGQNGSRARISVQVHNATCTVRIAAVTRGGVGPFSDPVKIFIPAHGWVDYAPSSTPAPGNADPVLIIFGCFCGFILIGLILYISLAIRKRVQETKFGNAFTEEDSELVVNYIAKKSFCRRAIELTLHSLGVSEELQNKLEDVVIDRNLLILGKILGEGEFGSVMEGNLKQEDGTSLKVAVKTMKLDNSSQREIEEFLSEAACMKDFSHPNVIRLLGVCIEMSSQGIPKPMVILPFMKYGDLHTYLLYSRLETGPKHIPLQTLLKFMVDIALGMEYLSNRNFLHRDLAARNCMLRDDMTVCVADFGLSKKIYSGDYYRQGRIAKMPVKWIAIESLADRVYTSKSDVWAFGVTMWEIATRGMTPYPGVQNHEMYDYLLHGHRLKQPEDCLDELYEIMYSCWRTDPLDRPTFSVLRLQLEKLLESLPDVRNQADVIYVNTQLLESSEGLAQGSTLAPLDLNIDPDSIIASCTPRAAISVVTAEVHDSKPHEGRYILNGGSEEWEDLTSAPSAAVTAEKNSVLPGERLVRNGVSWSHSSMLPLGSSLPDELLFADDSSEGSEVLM

[6] = biological target: T2, Tyrosine-protein kinase ZAP-70 (Homo sapiens, UniProt P43403); test: Inhibition of ZAP70 in anti-CD3 stimulated human Jurkat T cells assessed as SLP76 phosphorylation at Y128 preincubated for 30 mins followed by anti-CD3 stimulation measured after 2 mins by FACS analysis; type: cell-based
T2 sequence (P43403 whole entry): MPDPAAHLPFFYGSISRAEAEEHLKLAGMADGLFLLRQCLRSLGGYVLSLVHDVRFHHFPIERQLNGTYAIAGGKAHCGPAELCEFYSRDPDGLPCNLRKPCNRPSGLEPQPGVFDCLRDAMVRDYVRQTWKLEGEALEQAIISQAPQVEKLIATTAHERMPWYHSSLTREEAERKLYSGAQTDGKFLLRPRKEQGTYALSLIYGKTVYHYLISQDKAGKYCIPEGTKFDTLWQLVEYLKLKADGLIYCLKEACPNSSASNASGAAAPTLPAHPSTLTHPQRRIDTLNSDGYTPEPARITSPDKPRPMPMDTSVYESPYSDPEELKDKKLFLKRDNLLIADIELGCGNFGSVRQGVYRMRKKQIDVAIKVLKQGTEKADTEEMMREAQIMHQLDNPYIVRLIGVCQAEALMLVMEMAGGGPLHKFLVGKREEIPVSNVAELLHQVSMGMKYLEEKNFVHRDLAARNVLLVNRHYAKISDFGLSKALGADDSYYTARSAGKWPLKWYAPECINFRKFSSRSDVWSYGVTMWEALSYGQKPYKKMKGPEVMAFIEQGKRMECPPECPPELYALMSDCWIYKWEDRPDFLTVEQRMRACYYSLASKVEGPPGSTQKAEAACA
Summary of the method: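 Jurkat T cells washed in RPMI/0.1% FCS, preincubated with compound 30 min at 37 °C, stimulated with anti-TCR OKT3 (30 μg/mL final) 2 min at 37 °C, fixed in 2% PFA, permeabilized in 90% methanol, stained anti-SLP76 pY128 80 min at RT; flow cytometry. IC50 from factor F = MFI × percent positive cells.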

Rattus norvegicus [7] = test: In vivo inhibition of Syk in Lewis rat assessed as reduction in FcgR-induced SLP76 phosphorylation in peripheral blood monocytes at 22 mg/kg, po measured after 24 hrs relative to vehicle-treated control; type: functional
Summary of the method: (§2)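 Single oral dose of 22 mg/kg to Lewis rats; blood sampled at 2, 4 and 24 h after dosing for compound level and ex vivo FcγR-induced phospho-SLP76 in peripheral blood monocytes.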

[8] = Drug uptake in Lewis rat blood at 22 mg/kg, po measured after 24 hrs; type: ADME, organism-based; parameters: dose 22 mg/kg, route oral; details: read-out: Drug uptake; summary of the method: as §2
Rattus norvegicus [9] = test: Antiarthritic activity in Lewis rat collagen-induced arthritis model assessed as reversal of paw swelling at 3 to 30 mg/kg, po qd administered on day 15 post immunization measured after day 28; type: functional, organism-based
Summary of the method: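 Collagen arthritis in female Lewis rats (porcine collagen day 0, boost day 7); swollen-joint rats randomized and given oral doses of 3, 10 or 30 mg/kg once daily, days 15–28. Swelling scored visually three times a week, per paw 0−3 metatarsal plus 0−3 ankle, composite 0−12 per rat; group means calculated.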

[10] = Drug uptake in blood of Lewis rat collagen-induced arthritis model at 10 mg/kg, po qd administered on day 15 post immunization measured at 24 hrs on day 18; type: ADME, organism-based; parameters: dose 10 mg/kg, route oral; details: read-out: Drug uptake
Summary of the method: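 Collagen-arthritic Lewis rats given 3, 10 or 30 mg/kg p.o. once daily from day 15; blood levels measured on day 18 (third day of treatment) at 4, 8 and 24 h after dosing.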

Rattus norvegicus [11] = species: Rattus norvegicus; test: Hepatotoxicity in rat assessed as single necrosis of hepatocytes measured for 4 weeks by GLP study; type: toxicity, organism-based, Hepatocyte; details: 672 h
Rattus norvegicus [12] = species: Rattus norvegicus; test: Hepatotoxicity in rat assessed as portal inflammation measured for 4 weeks by GLP study; type: toxicity, organism-based; details: in vivo, 672 h
Canis familiaris [13] = species: Canis familiaris; test: Toxicity in dog assessed as prolongation of QT interval by telemetry study; type: organism-based, Canis lupus familiaris; details: in vivo

SMILES: NC(=O)c1nnc(N[C@@H]2CCCC[C@@H]2N)nc1Nc1cccc2cc[nH]c12
- IC50 [1]: 367 nM
- MRT [2]: 8.4 h
- bioavailability [3]: 54%
- Cmax/dose (Canis familiaris [4]): 139 nM
- Kd [5]: 150 nM
- IC50 [6]: 2530 nM
- inhibition in vivo at 22 mg/kg (Rattus norvegicus [7]): 45%
- concentration at 24 h [8]: 300 nM
- Activity (Rattus norvegicus [9]): Active
- concentration at 24 h [10]: 156 nM
- Activity (Rattus norvegicus [11]): Toxic
- Activity (Rattus norvegicus [12]): Toxic
- Activity (Canis familiaris [13]): Non-toxic
